Measurements as given in the EternaBench riboswitch data.

System: MS2 coat protein
Assay: apparent Kd, MS2 coat protein; higher = weaker binding; RNA-MaP array; FMN 200 µM where present
How it was run: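 In 100 mM Tris-HCl pH 7.5, 80 mM KCl, 4 mM MgCl2, BSA, DTT, yeast tRNA and Tween-20, SNAP-549-labelled MS2 coat protein was titrated from 0.7 or 1.5 nM, doubling to 3 µM, over designs transcribed by stalled E. coli RNA polymerase on Illumina sequencing-chip clusters. This was done first without ligand, then with ligand held constant. After green signal was normalised to red-channel RNA signal and control-cluster median Fmax, the apparent Kd was taken as the median of filtered per-cluster binding-curve fits.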

[1] = designed as: OFF switch for flavin mononucleotide, no ligand
[2] = ligand present: flavin mononucleotide, designed as: OFF switch for flavin mononucleotide
[3] = designed as: ON switch for flavin mononucleotide, no ligand
[4] = ligand present: flavin mononucleotide, designed as: ON switch for flavin mononucleotide

Sequence | apparent Kd [1] | apparent Kd [2] | apparent Kd [3] | apparent Kd [4]
AAAUAGUUAGGAUAUACAUGAGGAUCACCCAUGUAGGGUUCAGUCAUGCAGAAAAUGCGUAGAAGGAACUAUCC | 18.4 nM | 16.7 nM |  | 
AAAUCCAACGAAGGAUAUACAAACAUGAGGAUCACCCAUGUGUCUUUCGUGUAACUGGAAUUCGGGUAGAAGGUCGUUGACAUA | 11.8 nM | 17.6 nM |  | 
AAAUCCGCUGAGGAUAUCAUGACUGAGAGGUCAUGAGAAGGCGGUACAUGAGGAUCACCCAUGUCUAUGGGCAA | 492 nM | 454 nM |  | 
AAAUCGCAAGGAUAUCGUCAGUCUGACAUGAGGAUCACCCAUGUUAUCUUGGUAUCAGAGCGAGAAGGUGCAAAGU | 13 nM | 13.9 nM |  | 
AAAUGCAAUCAAGGAUAUGUAUUAAAGAUAUGAAAACAUGAGGAUCACCCAUGUAUAUGGUGGGAACAGAAGGUGAAUAAGUAA | 223 nM | 200 nM |  | 
AAAUUAAGAUGAGGAUAUUGACAUGAGGAUCACCCAUGUAUUUGGGAAUGUUUACUGAAUUCUUACAAGAAGGUAUACGAACUU | 206 nM | 134 nM |  | 
AAAUUGCUAGAGGAUAUCGGAUAGGAUCUAUUACGAGAAGGUUGGACAUGAGGAUCACCCAUGUUCUGUUGGGA | 23.8 nM | 23.5 nM |  | 
AAAUUGGUAGAGGAUAUCGGAUAGGAUUUACUGCGAGAAGGCUGCACAUGAGGAUCACCCAUGUUCUGUUGGGA | 123 nM | 152 nM |  | 
AAAUUGUCAGGAUAUCCAACUAUACGAAAUAUAUAUACACAGGAGAAGGGACAUGAGGAUCACCCAUGUUUGAA | 24.6 nM | 19.1 nM |  | 
AAAUUUAACGAAGGAUAUGCUGACAUGAGGAUCACCCAUGUGUGCCUUGUGUUACUGAUUAGGUUGCAGAAGGUCGUAUACAUA | 230 nM | 948 nM |  | 
AAAUUUGACGAAGGAUAUGGAUACAUGAGGAUCACCCAUGUUUAUUUUGUGAUUUUGUUUAAGUACCAGAAGGUCGAAUACAUA | 39 nM | 63.9 nM |  | 
AAAUUUUGUCAAGGAUAUGUAUAAUUGAUUUGAAAACAUGAGGAUCACCCAUGUAUAUUGUGGGAACAGAAGGUGAAUAAGUAA | 209 nM | 190 nM |  | 
AACAAACAUGAGGAUCACCCAUGUCAGGAUAUCCGAAAUAAAGAAACAAUAAUAAUAAGGAGAAGGGACUAAAU | 53.5 nM | 55.5 nM |  | 
AACAACUCUGUGAGGAUAUGCAAUUGUUGAUCAAGGCAGAAGGCACAUGAGGAUCACCCAUGUUCCUACAAGGG | 47.3 nM | 110 nM |  | 
AACAAUCUAUCUGAGGAUAUCAUGAAAAAAACAUGAGGAUCACCCAUGUGCAGGAAAACUGCAUAUGAGAAGGCAGAUAGAUUGC |  |  | 590 nM | 26.8 nM
AACAAUCUAUCUGAGGAUAUCAUGUCAAAGACAUGAGGAUCACCCAUGUACCAGGAAACUGGUUAUGAGAAGGCAGAUAGAUUGA |  |  | 1260 nM | 54.8 nM
AACACGAGAGGUGUUAUCUAACCACAUGAGGAUCACCCAUGUAAGGAUAUCGCGGCUAUCGGCAUCGAGAAGGUACAGGGUGCA | 44.1 nM | 93.6 nM |  | 
AACAGCUCGUCAGGAUAUAUUAUAUUUAUAUGGAUUAAUGUACAUGAGGAUCACCCAUGUAGUUAGUAGAAGGGACGAGCUGAA | 8.4 nM | 10.8 nM |  | 
AACAGUACAGGAUAUACAUGAGGAUCACCCAUGUGAGAAUUUAGCAGCGUACCACACAGUAGAAGGGUAAUGGA | 28.2 nM | 25.5 nM |  | 
AACAUGCUAGGAUAUACAAGACAAAUUGGGCAUCCGCAUGGACAUGAGGAUCACCCAUGUAGAAGGAGUAUAAA | 167 nM | 278 nM |  | 
AACCCUACUGAGGAUAUGAAACGGCUAGACGCAUCAGAAGGCAGUACAUGAGGAUCACCCAUGUACCUCCGGGC | 13.3 nM | 20.9 nM |  | 
AACCCUUGAGGAUAUUAAACAAAUCACAUGAGGAUCACCCAUGUGCAUACCUCGUGGCUUUGAGAAGGCAGUCGGG | 34.9 nM | 39.2 nM |  | 

Sequence | apparent Kd [1] | apparent Kd [2] | apparent Kd [3] | apparent Kd [4]
AACCGCGACCGGCCUGGCACGCCGAGAAGGGUACGUGACCUGCUUUACAUGAGGAUCACCCAUGUACAGGAUAUCGGAUAGCCG |  | 7.28 nM |  | 
AACCUAAAACAGAAGGCCAAAUACAUGAGGAUCACCCAUGUCGAAUCAUGGAGGAUAUGUUAUUAAUUACUCGCAGAUGAGUGC |  |  | 70 nM | 7.49 nM
AACCUAUUACAGAAGGCCAGCUACAUGAGGAUCACCCAUGUCGAGUCAUGGAGGAUAUGUAGUAAUCUGCACGCGUGCGGGCAC |  |  | 49.8 nM | 6.65 nM
AACGUCCUAGGAUAUACGCUGGGACUCGCCAUGUGGGCCCUACAUGAGGAUCACCCAUGUAGAAGGAGGACAUG | 19.5 nM | 12.9 nM |  | 
AACGUGGCAAAGGAUAUCCACACGGCAAAGCCGGGAGAAGGUUGCACAUGAGGAUCACCCAUGUGAACCAAACA | 14.9 nM | 17.8 nM |  | 
AACUCACAUGAGGAUCACCCAUGUGAGGAUAUAUUGUUAUGGAUGUUAUUUUGUAGUGGUAGAAGGCGCGUGAU | 15.3 nM | 15.2 nM |  | 
AACUCGUCAGGAUAUGCGCACAGAUAAUACGCUACACAAUUGCAGAAGGGACAUGAGGAUCACCCAUGUAAAUA | 39 nM | 26.2 nM |  | 
AACUGACAUGAGGAUCACCCAUGUCAGGAUAUGACUUCAAAAUAAAAAUAAAAUGAUGUCAGAAGGGACAUGGA | 22.6 nM | 36.1 nM |  | 
AAGAAAGAAACAUAGGAUAUCAAGGAUAUAACAUGAGGAUCACCCAUGUAAAUACGAAAGUAUAAUGAGAAGGAUGGAUGAUCUUC |  |  | 86.1 nM | 122 nM
AAGAAGUCAGGAUAUCCAGCUCGUCACUUGCGUGAUGAGUUGGAGAAGGGACAUGAGGAUCACCCAUGUAAAGG | 202 nM | 230 nM |  | 
AAGAAGUGAGGAUAUGCUGCUCGUCACGAAAGUGAUGAGUAGCAGAAGGCACAUGAGGAUCACCCAUGUAAAGA | 36.9 nM | 55.4 nM |  | 
AAGAGCGAUUCUCCCUUCCUACAUGAGGAUCACCCAUGUACGAGAAGGCGCCGUGGAUACCACGGUGAGGAUAUCGUGCGUUAC | 4.55 nM | 5.13 nM |  | 
AAGAGUAGAGGAUAUAUAUGAAAAGAGUCGAAAGACUCAAAACAUGAGGAUCACCCAUGUAGAAGGCUACUCAA | 17.8 nM | 21.1 nM |  | 
AAGAGUGCAGGAUAUACUUGGUAGGGCGGGUGGAUGGUUUGACAUGAGGAUCACCCAUGUAGAAGGGCAGAGAG | 38.7 nM | 27.6 nM |  | 
AAGAUGCGGGUAGGAUAUGGAAAUUAAUAAAGACCAGAAGGACUGGUCACACAACAUGAGGAUCACCCAUGUGUGUGUUGUGAA | 11.9 nM | 10.4 nM |  | 
AAGGACUGAAUAAAUAACUCAAAUACAUGAGGAUCACCCAUGUAGGAUAUCGUCAGGAAUACUGACGAGAAGGACAUACAGUCC | 14 nM | 20.2 nM |  | 
AAGGACUGUAAUAAUGUAGAAAUACAUGAGGAUCACCCAUGUAAGGAUAUCGUCAGGAAUACUGACGAGAAGGUACAUCAGUCC |  | 25.8 nM |  | 
AAGGGACAUGAGGAUCACCCAUGUGAGGAUAUGCUAUGGAAAAUAAAAAAUAAACAUAGCAGAAGGCAUAAAAA | 64.9 nM | 97 nM |  | 
AAGGUACAUGAGGAUCACCCAUGUGGGUCGGUCGCAGGAUAUCGCCGUUGGCCCUGGCGGCGAGAAGGGUGCCGAA |  |  | 375 nM | 61.1 nM
AAGGUGAGAGGAUAUACAUGAGGAUCACCCAUGUGCCGGCCCUCCACAUAUGCCUUGUGUAGAAGGCUCCCGAA | 14.5 nM | 14.9 nM |  | 
AAGGUGUUAGGAUAUCGUAGUUUGAGGCAGACGGGAUUUUGCGAGAAGGAACAUGAGGAUCACCCAUGUAGGAU | 27.2 nM | 30.4 nM |  | 
